MIC and Ratio data for 7 compounds are collected here from ChEMBL document CHEMBL4342503, “Diazabicyclooctane Functionalization for Inhibition of β-Lactamases from Enterobacteria” (2020).

Activity calls are given as the source filed them. Some results are limits rather than exact numbers.

A word on the MIC: it is the smallest concentration in the dilution series that meets the test's criterion for growth inhibition.

Assay [1] has as its system Escherichia coli. The experiment in a line: Antibacterial activity against Escherichia coli Top10 harboring CTX-M-15 assessed as amoxicillin MIC by CLSI protocol based method (reference value: 2048 ug/ml). It counts as functional.
Assay [2] relates to Escherichia coli. The experiment in a line: Antibacterial activity against Escherichia coli Top10 harboring AmpC assessed as cefotaxime MIC by CLSI protocol based method (reference value: 256 ug/ml). It counts as functional.
Assay [3] in a line: Inhibition of TEM1 (unknown origin) expressed in Escherichia coli BL21 DE3 assessed as K2/Ki ratio using nitrocefin as substrate by spectrophotometry. The procedure, abridged: (§1)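 His-tagged enzymes expressed in E. coli BL21(DE3) (IPTG 0.5 mM, 16°C, 18 h), purified by Ni-NTA and size exclusion in 25 mM Tris-HCl pH 7.5, 300 mM NaCl. Carbamoylation k2/Ki from progress curves, reporter nitrocefin 100 μM, 20°C, 100 mM MES pH 6.4; inhibitor up to 100 μM; ≥6 curves, ≥2 independent experiments.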

Assay [4] concerns Escherichia coli. The experiment in a line: Antibacterial activity against Escherichia coli Top10 harboring KPC-2 assessed as aztreonam MIC by CLSI protocol based method (reference value: 2048 ug/ml). It counts as functional.
The test system of assay [5] is Enterobacter cloacae. The experiment in a line: Inhibition of Enterobacter cloacae CTX-M-15 N132G mutant expressed in Escherichia coli BL21 DE3 assessed as K2/Ki ratio using nitrocefin as substrate by spectrophotometry. The procedure, abridged: as §1
For assay [6], the system named is Enterobacter cloacae. The experiment in a line: Inhibition of Enterobacter cloacae CTX-M-15 expressed in Escherichia coli BL21 DE3 assessed as K2/Ki ratio using nitrocefin as substrate by spectrophotometry. The essentials:
as §1

Assay [7] relates to Escherichia coli. The experiment in a line: Antibacterial activity against Escherichia coli Top10 harboring TEM1 assessed as cefamandole MIC by CLSI protocol based method (reference value: 2048 ug/ml). It counts as functional.
The test system of assay [8] is Escherichia coli. The experiment in a line: Antibacterial activity against Escherichia coli Top10 harboring OXA-48 assessed as ertapenem MIC by CLSI protocol based method (reference value: 8 ug/ml). It counts as functional.
In assay [9] the test system is Escherichia coli. The experiment in a line: Antibacterial activity against Escherichia coli Top10 without harboring KPC-2 assessed as aztreonam MIC by CLSI protocol based method (reference value: 0.5 ug/ml). It counts as functional.
Assay [10] deals with Enterobacter cloacae. The experiment in a line: Inhibition of Enterobacter cloacae AmpC expressed in Escherichia coli BL21 DE3 assessed as K2/Ki ratio using nitrocefin as substrate by spectrophotometry. The procedure, abridged: as §1
Assay [11] in a line: Inhibition of OXA-48 expressed in Escherichia coli BL21 DE3 assessed as K2/Ki ratio using CENTA as substrate by spectrophotometry. The procedure, abridged: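 OXA-48 expressed in E. coli BL21(DE3) (IPTG 0.5 mM, 16°C, 18 h), purified by Ni-NTA and size exclusion. Carbamoylation k2/Ki by spectrophotometric progress curves with CENTA 100 μM as reporter, 20°C, 100 mM MES pH 6.4; inhibitor up to 100 μM; ≥6 curves from ≥2 independent experiments.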

Assay [12] concerns Escherichia coli. The experiment in a line: Antibacterial activity against Escherichia coli Top10 without harboring OXA-48 assessed as ertapenem MIC by CLSI protocol based method (reference value: < 0.03 ug/ml). It counts as functional.
Assay [13] has as its system Escherichia coli. The experiment in a line: Antibacterial activity against Escherichia coli Top10 without harboring CTX-M-15 assessed as amoxicillin MIC by CLSI protocol based method (reference value: 8 ug/ml). It counts as functional.
Assay [14] is described as follows: Inhibition of KPC-2 (unknown origin) expressed in Escherichia coli BL21 DE3 assessed as K2/Ki ratio using nitrocefin as substrate by spectrophotometry. The essentials: as §1
The subject of another assay is Bacteria. The experiment in a line: Inhibition of bacterial KPC-2 N132G mutant expressed in Escherichia coli BL21 DE3 assessed as K2/Ki ratio using nitrocefin as substrate by spectrophotometry. The procedure, abridged:
as §1

Assay [15] has as its system Escherichia coli. The experiment in a line: Antibacterial activity against Escherichia coli Top10 without harboring AmpC assessed as cefotaxime MIC by CLSI protocol based method (reference value: 0.125 ug/ml). It counts as functional.
Assay [16] relates to Escherichia coli. The experiment in a line: Antibacterial activity against Escherichia coli Top10 assessed as cefamandole MIC by CLSI protocol based method (reference value: 2 ug/ml). It counts as functional. The procedure, abridged:
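Broth microdilution in cation-adjusted Mueller-Hinton broth following CLSI. Strain carries a β-lactamase gene cloned in pTRC-99k (kanamycin marker); preculture in BHI with IPTG (500 μM) and kanamycin (50 μg/ml); IPTG (500 μM) also in plates to induce enzyme. β-Lactam MIC read with or without inhibitor at fixed 15 μM (4 μg/ml for avibactam; clavulanate 4 μg/ml). Median of five biological repeats from two independent experiments.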

Consider `O=C1N2C[C@@H](CC[C@H]2Cn2cc(-c3ccccc3)nn2)N1OS(=O)(=O)[O-].[Na+]`, for which the MIC in the assay with Escherichia coli [1] amounted to 64 µg/mL; in the assay on Escherichia coli [2] it was 128 µg/mL; in the assay on Escherichia coli [4], 64 µg/mL; with Escherichia coli [7], 16 µg/mL; in the assay on Escherichia coli [8], 8 µg/mL; in the assay with Escherichia coli [9] it was 0.25 µg/mL. Moreover, the MIC in the assay with Escherichia coli [12] was less than 0.03 µg/mL; in the assay on Escherichia coli [13], 8 µg/mL; with Escherichia coli [15] it was 0.25 µg/mL; with Escherichia coli [16], 4 µg/mL. Also, the Ratio in [3] stood at 4700 M⁻¹ s⁻¹; with Enterobacter cloacae [5], 140 M⁻¹ s⁻¹; in the assay on Enterobacter cloacae [6] it was 6900 M⁻¹ s⁻¹; with Enterobacter cloacae [10], 200 M⁻¹ s⁻¹; in [11], 110 M⁻¹ s⁻¹; in [14], 930 M⁻¹ s⁻¹. For the same compound, in the assay with Bacteria, the Ratio worked out at 21 M⁻¹ s⁻¹.

For `NC(=O)[C@@H]1CC[C@@H]2CN1C(=O)N2OS(=O)(=O)[O-].[Na+]` [AVIBACTAM SODIUM], the MIC was determined as 2 µg/mL in the assay on Escherichia coli [1]; 1 µg/mL in the assay on Escherichia coli [2]; 0.5 µg/mL in the assay on Escherichia coli [4]; 2 µg/mL with Escherichia coli [7]; 0.5 µg/mL in the assay on Escherichia coli [8]; 0.25 µg/mL with Escherichia coli [9]. Besides, the MIC in the assay with Escherichia coli [12] was less than 0.03 µg/mL; with Escherichia coli [13], 2 µg/mL; with Escherichia coli [15], 0.125 µg/mL; with Escherichia coli [16], 2 µg/mL. For the same compound, the Ratio in [3] came out at 88000 M⁻¹ s⁻¹; in the assay with Enterobacter cloacae [5], 70 M⁻¹ s⁻¹; in the assay on Enterobacter cloacae [6], 130000 M⁻¹ s⁻¹; in the assay with Enterobacter cloacae [10] it was 18000 M⁻¹ s⁻¹; in assay [11], 980 M⁻¹ s⁻¹; in assay [14], 26000 M⁻¹ s⁻¹. The Ratio in the assay on Bacteria was 53 M⁻¹ s⁻¹.

Take `O=C1N2C[C@@H](CC[C@H]2Cn2ccnn2)N1OS(=O)(=O)[O-].[Na+]`: the minimum inhibitory concentration (MIC) in the assay on Escherichia coli [1] is 64 µg/mL; in the assay with Escherichia coli [2], 16 µg/mL; in the assay on Escherichia coli [4], 512 µg/mL; in the assay with Escherichia coli [7], 8 µg/mL; in the assay on Escherichia coli [8], 8 µg/mL; with Escherichia coli [9] it was 0.25 µg/mL. In addition, the MIC in the assay with Escherichia coli [12] was less than 0.03 µg/mL; with Escherichia coli [13], 8 µg/mL; with Escherichia coli [15], 0.125 µg/mL; in the assay on Escherichia coli [16], 2 µg/mL. The Ratio in assay [3] was 1200 M⁻¹ s⁻¹; in the assay with Enterobacter cloacae [5] it was 6.6 M⁻¹ s⁻¹; in the assay on Enterobacter cloacae [6] it was 280 M⁻¹ s⁻¹; in the assay on Enterobacter cloacae [10], 210 M⁻¹ s⁻¹; in [11], 140 M⁻¹ s⁻¹; in assay [14], 280 M⁻¹ s⁻¹. Also, the Ratio in the assay on Bacteria was 31 M⁻¹ s⁻¹.

`O=C(O)C(F)(F)F.O=C1N2C[C@@H](CC[C@H]2Cn2cc(C3CCNCC3)nn2)N1OS(=O)(=O)O`: the MIC with Escherichia coli [1] worked out at 64 µg/mL; with Escherichia coli [2] it was 128 µg/mL; in the assay on Escherichia coli [4], 32 µg/mL; in the assay on Escherichia coli [7], 4 µg/mL; in the assay on Escherichia coli [8] it was 8 µg/mL; in the assay with Escherichia coli [9], 0.25 µg/mL. Besides, the MIC in the assay with Escherichia coli [12] is less than 0.03 µg/mL; in the assay on Escherichia coli [13] it was 4 µg/mL; in the assay with Escherichia coli [15], 0.125 µg/mL; with Escherichia coli [16] it was 2 µg/mL. Further, the Ratio in assay [3] was 3600 M⁻¹ s⁻¹; in the assay on Enterobacter cloacae [6], 350 M⁻¹ s⁻¹; in the assay with Enterobacter cloacae [10], 26 M⁻¹ s⁻¹; in assay [14], 340 M⁻¹ s⁻¹. The Ratio entry in assay [11] was “inactive”.

As for `O=C1N2C[C@@H](CC[C@H]2Cn2cc(CN3CCOCC3)nn2)N1OS(=O)(=O)[O-].[Na+]`, the minimum inhibitory concentration (MIC) was 64 µg/mL in the assay on Escherichia coli [1]; 128 µg/mL in the assay with Escherichia coli [2]; 32 µg/mL in the assay with Escherichia coli [4]; 8 µg/mL in the assay with Escherichia coli [7]; 8 µg/mL in the assay on Escherichia coli [8]; 0.25 µg/mL with Escherichia coli [9]. Besides, the MIC was less than 0.03 µg/mL in the assay on Escherichia coli [12], 8 µg/mL in the assay with Escherichia coli [13], 0.125 µg/mL in the assay on Escherichia coli [15] and 2 µg/mL in the assay on Escherichia coli [16]. Also, the Ratio in [3] came to 1200 M⁻¹ s⁻¹; in the assay with Enterobacter cloacae [6] it was 100 M⁻¹ s⁻¹; in the assay on Enterobacter cloacae [10], 31 M⁻¹ s⁻¹; in assay [14], 190 M⁻¹ s⁻¹. Moreover, the Ratio entry in assay [11] is “inactive”.

`O=C(NC1CCNCC1)[C@@H]1CC[C@@H]2CN1C(=O)N2OS(=O)(=O)[O-].[Na+]`: the MIC stood at 16 µg/mL in the assay on Escherichia coli [1]; 0.25 µg/mL in the assay with Escherichia coli [2]; 0.5 µg/mL in the assay on Escherichia coli [4]; 4 µg/mL with Escherichia coli [7]; 8 µg/mL in the assay on Escherichia coli [8]; 0.25 µg/mL with Escherichia coli [9]. For the same compound, the MIC is less than 0.03 µg/mL in the assay with Escherichia coli [12], 2 µg/mL in the assay on Escherichia coli [13], 0.125 µg/mL in the assay with Escherichia coli [15] and 2 µg/mL with Escherichia coli [16]. The Ratio was determined as 43000 M⁻¹ s⁻¹ in assay [3], 960 M⁻¹ s⁻¹ in the assay with Enterobacter cloacae [6], 15000 M⁻¹ s⁻¹ with Enterobacter cloacae [10] and 10000 M⁻¹ s⁻¹ in [14]. The Ratio entry in [11] was “inactive”.

`O=C1N2C[C@@H](CC[C@H]2Cn2nccn2)N1OS(=O)(=O)[O-].[Na+]`: the minimum inhibitory concentration (MIC) in the assay on Escherichia coli [1] turned out to be 512 µg/mL; in the assay with Escherichia coli [2] it was 32 µg/mL; in the assay on Escherichia coli [4], 512 µg/mL; in the assay on Escherichia coli [7], 16 µg/mL; with Escherichia coli [8], 8 µg/mL; in the assay on Escherichia coli [9] it was 0.5 µg/mL. The MIC is less than 0.03 µg/mL in the assay with Escherichia coli [12], 4 µg/mL in the assay with Escherichia coli [13], 0.125 µg/mL in the assay with Escherichia coli [15] and 2 µg/mL in the assay on Escherichia coli [16]. For the same compound, the Ratio in assay [3] came out at 2600 M⁻¹ s⁻¹; in the assay on Enterobacter cloacae [6], 120 M⁻¹ s⁻¹; with Enterobacter cloacae [10] it was 200 M⁻¹ s⁻¹; in [11], 150 M⁻¹ s⁻¹; in assay [14], 350 M⁻¹ s⁻¹.
